# Laboratory results as given in ChEMBL document CHEMBL3120045, “Monovalent mannose-based DC-SIGN antagonists: targeting the hydrophobic groove of the receptor” (Eur J Med Chem, 2014).
# Key:
# CD209 antigen [1] = target: T1, CD209 antigen (Homo sapiens, UniProt Q9NNX6); assay: Antagonist activity at DC-SIGN receptor (unknown origin) assessed as inhibition of mannosylated BSA binding by SPR assay
# T1 sequence (Q9NNX6 whole entry): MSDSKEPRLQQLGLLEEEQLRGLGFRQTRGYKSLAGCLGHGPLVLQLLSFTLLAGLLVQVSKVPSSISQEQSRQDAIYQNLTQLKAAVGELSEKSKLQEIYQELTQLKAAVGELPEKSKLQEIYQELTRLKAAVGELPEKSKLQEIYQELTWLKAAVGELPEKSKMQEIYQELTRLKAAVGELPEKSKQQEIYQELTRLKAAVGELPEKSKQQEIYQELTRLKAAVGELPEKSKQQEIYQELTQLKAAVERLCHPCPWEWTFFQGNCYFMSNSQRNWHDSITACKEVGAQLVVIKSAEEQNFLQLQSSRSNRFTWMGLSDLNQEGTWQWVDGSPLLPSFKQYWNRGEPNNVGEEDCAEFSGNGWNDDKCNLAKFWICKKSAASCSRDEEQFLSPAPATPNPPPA
# CD209 antigen [2] = target: T1, CD209 antigen; assay: Displacement of biotinylated HIV1 gp120 from DC-SIGN receptor carbohydrate recognition domain (unknown origin) after 2 hrs by solid-phase competitive displacement assay
# [3] = Cytotoxicity against human DC at 50 uM after 24 hrs by propidium iodide staining-based flow cytometry
# Outline: (§1)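 Immature DCs, seeded after 5 days of culture at 0.5 × 10⁶ cells/ml, were treated with compounds at 50, 100 and 250 for 24 h. Cells were then harvested, stained with propidium iodide for 15 min and analysed by flow cytometry. The percentage of PI-positive cells was taken as the percentage of dead cells.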
# [4] = Cytotoxicity against human DC at 250 uM after 24 hrs by propidium iodide staining-based flow cytometry
# [5] = Cytotoxicity against human DC at 250 uM after 24 hrs by propidium iodide staining-based flow cytometry; outline: as §1
# [6] = Cytotoxicity against human DC at 100 uM after 24 hrs by propidium iodide staining-based flow cytometry; outline: as §1
# CD209 antigen [7] = target: T1, CD209 antigen; assay: Displacement of [125I]-Man30-BSA from DC-SIGN receptor carbohydrate recognition domain (unknown origin) after 2 hrs by gamma-counting analysis
IC50 (CD209 antigen [2]),Compound,Activity [3],Activity [4],Activity [5],further results
2.76 mM,COC(=O)[C@H]1C[C@H](OCCN=[N+]=[N-])[C@@H](O[C@H]2O[C@H](CO)[C@@H](O)[C@H](O)[C@@H]2O)C[C@@H]1C(=O)OC,,,,IC50 (CD209 antigen [1]): 1.02 mM
0.42 mM,[N-]=[N+]=NCCO[C@H]1C[C@H](C(=O)NCc2ccc(CO)cc2)[C@@H](C(=O)NCc2ccc(CO)cc2)C[C@@H]1O[C@H]1O[C@H](CO)[C@@H](O)[C@H](O)[C@@H]1O,,,,IC50 (CD209 antigen [1]): 0.325 mM
,N#Cc1ccc(C(=O)NCC(CNC(=O)c2ccc(C#N)cc2)O[C@H]2O[C@H](CO)[C@@H](O)[C@H](O)[C@@H]2O)cc1,Non-toxic,,,
,O=C(NCC(CNC(=O)c1ccc2ccccc2c1)O[C@H]1O[C@H](CO)[C@@H](O)[C@H](O)[C@@H]1O)c1ccc2ccccc2c1,Non-toxic,Toxic,Toxic,
,OC[C@H]1O[C@H](OC(COc2cccc3ccccc23)COc2cccc3ccccc23)[C@@H](O)[C@@H](O)[C@@H]1O,Non-toxic,Toxic,Toxic,Activity [6]: Toxic
,COc1ccc2ccc(OCC(COc3ccc4ccc(OC)cc4c3)O[C@H]3O[C@H](CO)[C@@H](O)[C@H](O)[C@@H]3O)cc2c1,Non-toxic,Toxic,Toxic,Activity [6]: Toxic
,COc1ccc(OCC(CO[C@H]2O[C@H](CO)[C@@H](O)[C@H](O)[C@@H]2O)Oc2ccc(OC)cc2)cc1 (mixture of isomers),Non-toxic,,,
,OC[C@H]1O[C@H](OCC(COc2ccc3ccccc3c2)Oc2ccc3ccccc3c2)[C@@H](O)[C@@H](O)[C@@H]1O (mixture of isomers),Non-toxic,Toxic,Toxic,
,OC[C@H]1OC(O)[C@@H](O)[C@@H](O)[C@@H]1O (stereo partly drawn) [D-MANNOSE],,,,Ki (CD209 antigen [7]): 13.1 mM
2.95 mM,C[C@H](O)[C@@H](O)[C@@H](O)[C@H](O)C=O [L-FUCOSE],,,,Ki (CD209 antigen [7]): 6.7 mM
